Results taken from ChEMBL document CHEMBL2169854, “New insight into the central benzodiazepine receptor-ligand interactions: design, synthesis, biological evaluation, and molecular modeling of 3-substituted 6-phenyl-4H-imidazo[1,5-a][1,4]benzodiazepines and related compounds” (J Med Chem, 2011).
pKi: −log10 of the molar value. Active and inactive are the calls of the source. The calls are words filed in the database; no cut-off is given here.

Legend:
[1] = Displacement of [3H]flumazenil from central benzodiazepine receptor in bovine cortical membrane after 90 mins by beta liquid scintillation counting; format: cell membranes, Bos taurus
In short: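 At least six concentrations spanning 3 log units were tested in 2% DMSO. Ki was obtained by Cheng–Prusoff (Kd 0.85 nM bovine, 0.91 nM human), mean of three determinations.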

[2] = target: T1, GABA-A receptor; alpha-1/beta-2/gamma-2 (Homo sapiens) (UniProt P14867+P47870+P18507); assay: (§1) Modulation of human recombinant GABA-A alpha1beta2gamma2L receptor expressed in Xenopus laevis oocytes assessed as effect on GABA-induced chloride current at 1 uM incubated 60 seconds before addition of GABA measured after 30 seconds at holding potential -70 mV by two-microelectrode voltage clamp technique relative to control; format: cell-based; settings: Oocyte
[3] = target: T2, GABA A receptor alpha-1/beta-1/gamma-2 (Homo sapiens) (UniProt P14867+P18507+P18505); assay: (§2) Antagonist at human recombinant GABA-A alpha1beta1gamma2L receptor expressed in Xenopus laevis oocytes assessed as blockade of diazepam-induced potentiation of GABA-induced chloride current at 10 uM incubated 60 seconds before addition of GABA measured after 30 seconds at holding potential -70 mV by two-microelectrode voltage clamp technique; format: functional, cell-based; settings: Oocyte
[4] = target: T1, GABA-A receptor; alpha-1/beta-2/gamma-2 (Homo sapiens); assay: as §1, with “at 0.1” for “at 1”; format: cell-based; settings: Oocyte
[5] = target: T2, GABA A receptor alpha-1/beta-1/gamma-2 (Homo sapiens); assay: as §1, with “alpha1beta1gamma2L” for “alpha1beta2gamma2L”, “10” for “1”; format: cell-based; settings: Oocyte
[6] = species: Homo sapiens; assay: Ratio of Ki for central benzodiazepine receptor in human cortical membrane to Ki for central benzodiazepine receptor in human cortical membrane in presence of 50 uM GABA; format: cell membranes
[7] = species: Bos taurus; assay: Ratio of Ki for central benzodiazepine receptor in bovine cortical membrane to Ki for central benzodiazepine receptor in bovine cortical membrane in presence of 50 uM GABA; format: cell membranes
[8] = system: Oocyte; assay: as §2, with “alpha5beta2gamma2L” for “alpha1beta1gamma2L”; format: functional, cell-based
In short: (§3)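 Oocytes expressing human α1β2γ2L, α2β1γ2L or α5β2γ2L receptors were clamped at −70 mV. Compound at 10 μM was tested against the enhancement of the GABA EC10 response by 1.0 μM diazepam, with 60 s preapplication and 30 s coapplication. The response was expressed as percent potentiation, from 2–3 oocytes.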

[9] = target: T1, GABA-A receptor; alpha-1/beta-2/gamma-2 (Homo sapiens); assay: as §2, with “alpha1beta2gamma2L” for “alpha1beta1gamma2L”; format: functional, cell-based; settings: Oocyte; in short: as §3
[10] = system: Oocyte; assay: as §1, with “alpha5beta2gamma2L” for “alpha1beta2gamma2L”; format: cell-based
[11] = species: Rattus norvegicus; assay: Antagonist activity at central benzodiazepine receptor in Sprague-Dawley rat cerebrocortical synaptoneurosomes assessed as effect on GABA-induced [36]chloride ion flow after 10 seconds by beta liquid scintillation counting; format: functional
In short: (§4)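 Cerebral cortex from male Sprague-Dawley rats was homogenised and filtered, and synaptoneurosomes were washed in HEPES pH 7 buffer (145 mM NaCl, 5 mM KCl, 5 mM MgCl2, 1 mM CaCl2, 10 mM glucose). Aliquots of 1.5–2 mg protein were preincubated 10 min at 30 C. Drug was added with 0.2 μCi 36Cl−, uptake was stopped at 10 s, and filter-bound radioactivity was counted by scintillation.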

[12] = target: T1, GABA-A receptor; alpha-1/beta-2/gamma-2 (Homo sapiens); assay: as §1, with “at 0.01” for “at 1”; format: cell-based; settings: Oocyte
[13] = system: Oocyte; assay: as §1, with “alpha5beta2gamma2L” for “alpha1beta2gamma2L”, “10” for “1”; format: cell-based
[14] = target: T1, GABA-A receptor; alpha-1/beta-2/gamma-2 (Homo sapiens); assay: as §1, with “at 10” for “at 1”; format: cell-based; settings: Oocyte
[15] = target: T2, GABA A receptor alpha-1/beta-1/gamma-2 (Homo sapiens); assay: as §1, with “alpha1beta1gamma2L” for “alpha1beta2gamma2L”; format: cell-based; settings: Oocyte
[16] = Displacement of [3H]flumazenil from central benzodiazepine receptor in human cortical membrane after 90 mins by beta liquid scintillation counting; format: cell membranes
[17] = system: Mus musculus; assay: Myorelaxant activity in mouse assessed as motor coordination measuring number of falls at 1 mg/kg, ip measured for 30 seconds after 45 mins of compound administration by rotarod test; format: functional, organism-based; set-up: dose 1 mg/kg
[18] = system: Mus musculus; assay: Anxiolytic effect in mouse assessed as increase in time spent in light compartment at 1 mg/kg, ip by light/dark box test; format: functional, organism-based; set-up: dose 1 mg/kg
In short: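 Male mice were used. Compound was given orally as a suspension in 1% CMC; diazepam was given ip in saline; volume 10 mL/kg. Each mouse was placed in the lit side of a two-compartment light/dark box and observed for 5 min, scoring time in the light and transfers. Groups were compared by ANOVA with Fisher PLSD.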

[19] = species: Rattus norvegicus; assay: Agonist activity at central benzodiazepine receptor in Sprague-Dawley rat cerebrocortical synaptoneurosomes assessed as increase in GABA-induced [36]chloride ion flow after 10 seconds by beta liquid scintillation counting; format: functional; in short: as §4

Structure (SMILES)	pKi [1]	Ratio Ki [7]	pKi [16]	other results
CCOC(=O)c1ncn2c1CN=C(c1ccc(Cl)cc1)c1ccc3ccccc3c1-2	< 5.00	–	–	–
CCOC(=O)c1ncn2c1CN=C(c1ccc(Cl)cc1)c1ccccc1-2	7.90	0.84	7.65	Activity [2]: 3.6%; Activity [3]: Active; Activity [4]: 1%; Activity [5]: -18%; Ratio Ki [6]: 0.87; Activity [8]: Active; Activity [9]: Active; Activity [10]: -0.5%; Activity [11]: Active; Activity [12]: 13%; Activity [13]: 0%; Activity [14]: 6.3%; Activity [15]: -7%
CCOC(=O)c1ncn2c1C(C)N=C(c1ccccc1)c1ccccc1-2 (stereo unspecified)	6.34	1.3	6.12	–
CCOC(=O)c1ncn2c1CN=C(c1ccc(OC)cc1)c1cc(Cl)ccc1-2	6.68	–	6.64	–
CN(C)C(=O)c1ncn2c1CN=C(c1ccc(Cl)cc1)c1cc(Cl)ccc1-2	< 5.00	–	–	–
CC(C)(C)OC(=O)c1ncn2c1CN=C(c1ccc(Cl)cc1)c1cc(Cl)ccc1-2	5.89	–	–	–
CCOC(=O)c1ncn2c1CN=C(c1cccc([N+](=O)[O-])c1)c1cc(Cl)ccc1-2	8.77	0.99	8.64	Ratio Ki [6]: 0.98; Activity [11]: Active
CNC(=O)c1ncn2c1CN=C(c1ccc(Cl)cc1)c1cc(Cl)ccc1-2	< 5.00	–	–	–
NC(=O)c1ncn2c1CN=C(c1ccc(Cl)cc1)c1cc(Cl)ccc1-2	< 5.00	–	–	–
CCOC(=O)c1ncn2c1C(C)N=C(c1ccc(F)cc1)c1cc(F)ccc1-2 (stereo unspecified)	6.29	1.19	6.26	–
CCOC(=O)c1ncn2c1CN=C(c1ccc(F)cc1)c1ccccc1-2	7.94	0.77	7.68	Ratio Ki [6]: 0.96; Activity [11]: Active
O=C1OCCC2N=C(c3ccccc3)c3ccccc3-n3cnc1c32 (stereo unspecified)	6.55	0.95	–	–
CCOC(=O)c1ncn2c1CN=C(c1cccc3ccccc13)c1cc(Cl)ccc1-2	6.73	1.3	6.67	–
CCOC(=O)c1ncn2c1CN=C(c1ccc(OC)cc1)c1ccccc1-2	6.96	0.78	6.92	–
Clc1ccc(C2=NCc3c(-c4nnn[nH]4)ncn3-c3ccc(Cl)cc32)cc1	< 5.00	–	–	–
N#Cc1ncn2c1CN=C(c1ccc(Cl)cc1)c1cc(Cl)ccc1-2	5.78	–	–	–
CCOC(=O)c1ncn2c1CN=C(c1cccc([N+](=O)[O-])c1)c1cc(F)ccc1-2	–	–	–	Activity [2]: 14%; Activity [3]: Active; Activity [5]: -3.3%; Activity [8]: Active; Activity [9]: Active; Activity [10]: 27%; Activity [13]: -2.5%; Activity [14]: -24%; Activity [15]: 10%
CN1C(=O)CN=C(c2ccccc2)c2cc(Cl)ccc21	–	–	–	Activity [17]: Active; Activity [18]: Active
CCOC(=O)c1ncn2c1CN(C)C(=O)c1cc(F)ccc1-2 [FLUMAZENIL]	8.72	–	–	Activity [11]: Active
CCOC(=O)c1ncn2c1CN=C(c1ccc(Cl)cc1)c1cc(Cl)ccc1-2	6.63	1.3	6.68	–
CCOC(=O)c1ncn2c1CN=C(c1ccc(F)cc1)c1cc(Cl)ccc1-2	6.73	1.25	6.67	–
CN1C(=O)CN=C(c2ccccc2F)c2cc([N+](=O)[O-])ccc21 [FLUNITRAZEPAM]	8.29	1.68	8.19	Ratio Ki [6]: 1.6; Activity [19]: Active
CCOC(=O)c1ncn2c1CN=C(c1ccc(C)cc1)c1cc(Cl)ccc1-2	6.70	1.05	6.75	–
